Consider four compounds from ChEMBL document CHEMBL4308883, “Development of hydroxamate-based histone deacetylase inhibitors containing 1,2,4-oxadiazole moiety core with antitumor activities” (Bioorg Med Chem Lett, 2019).

A word on the IC50: it is the concentration needed to halve the response being measured.

Assay [1] deals with T1, Histone deacetylase 1 (Homo sapiens, UniProt Q13547). Description: Inhibition of HDAC1 (unknown origin) using Boc-Lys (Ac)-AMC as substrate measured after 60 mins by […]. A general note: In an ELISA, binding on a coated surface is turned into a signal by an enzyme label.
Assay [2] concerns HCCLM3. Description: Antiproliferative activity against human HCCLM3 cells after 48 hrs by MTT assay. The note with it: HCCLM3, 48 h. The class given is functional, cell-based. (Formazan colour is commonly taken as a measure of viable cells.)
Assay [3] relates to HepG2. Description: Antiproliferative activity against human HepG2 cells after 48 hrs by MTT assay. The class given is functional, cell-based. The settings on record: HepG2, 48 h.
Assay [4] concerns HepG2. Description: Potency index, ratio of SAHA IC50 to test compound IC50 for antiproliferative activity against human HepG2 cells. The format is functional.
Assay [5] addresses T1, Histone deacetylase 1. Description: Inhibition of HDAC1 in human HepG2 cells assessed as increase in acetylated histone H3 levels by Western blot analysis. The class given is cell-based. The method in brief:
(§1)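 HepG2 cells were treated at three concentrations (1.25, 2.5 and 5.0), with SAHA as the reference. Acetylated histone H3 and H4 were detected by immunoblotting. Ac-H3 and Ac-H4 band intensities were quantified by densitometric scanning and normalised to β-actin, n = 3.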

Assay [6] concerns the target T1, Histone deacetylase 1. Description: Inhibition of HDAC1 in human HepG2 cells assessed as increase in acetylated histone H4 levels by Western blot analysis. The class given is cell-based. The essentials:
as §1
A general note: Immunoblotting shows a protein as a band on a membrane.

The test system of assay [7] is HepG2. Description: Induction of apoptosis in human HepG2 cells after 48 hrs by annexin V-FITC/propidium iodide staining based assay. The class given is functional, cell-based.
Assay [8] relates to HepG2. Description: Induction of apoptosis in human HepG2 cells assessed as early apoptotic cells at 1.25 uM after 48 hrs by annexin V-FITC/propidium iodide staining based assay (reference value: 3.2 %). The format is functional.
The test system of assay [9] is HepG2. Description: Induction of apoptosis in human HepG2 cells assessed as late apoptotic cells at 1.25 uM after 48 hrs by annexin V-FITC/propidium iodide staining based assay (reference value: 1.8 %). The format is functional.
Assay [10] relates to HepG2. Description: Induction of apoptosis in human HepG2 cells assessed as early apoptotic cells at 2.5 uM after 48 hrs by annexin V-FITC/propidium iodide staining based assay (reference value: 3.2 %). The format is functional.
Assay [11] concerns HepG2. Description: Induction of apoptosis in human HepG2 cells assessed as late apoptotic cells at 2.5 uM after 48 hrs by annexin V-FITC/propidium iodide staining based assay (reference value: 1.8 %). The format is functional.
Assay [12] concerns HepG2. Description: Induction of apoptosis in human HepG2 cells assessed as early apoptotic cells at 5 uM after 48 hrs by annexin V-FITC/propidium iodide staining based assay (reference value: 3.2 %). The class given is functional.
Assay [13] deals with HepG2. Description: Induction of apoptosis in human HepG2 cells assessed as late apoptotic cells at 5 uM after 48 hrs by annexin V-FITC/propidium iodide staining based assay (reference value: 1.8 %). The format is functional.
Assay [14] concerns the target T1, Histone deacetylase 1. Description: Potency index, ratio of SAHA IC50 to test compound IC50 for HDAC1 (unknown origin).

T1 sequence (Q13547 whole entry): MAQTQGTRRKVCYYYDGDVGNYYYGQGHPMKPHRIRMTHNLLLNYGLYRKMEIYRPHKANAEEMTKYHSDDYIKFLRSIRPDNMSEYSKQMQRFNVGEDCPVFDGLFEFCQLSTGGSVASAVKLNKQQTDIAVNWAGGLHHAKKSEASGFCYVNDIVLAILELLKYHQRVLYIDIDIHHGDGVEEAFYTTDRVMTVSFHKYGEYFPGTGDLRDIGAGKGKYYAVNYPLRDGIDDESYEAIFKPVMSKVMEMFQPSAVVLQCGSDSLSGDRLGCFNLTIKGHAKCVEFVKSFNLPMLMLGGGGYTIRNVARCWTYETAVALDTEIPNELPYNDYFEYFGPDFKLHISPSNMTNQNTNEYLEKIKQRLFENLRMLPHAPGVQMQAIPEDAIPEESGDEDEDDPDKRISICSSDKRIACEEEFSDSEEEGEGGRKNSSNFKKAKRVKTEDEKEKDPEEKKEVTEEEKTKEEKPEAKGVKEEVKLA

On to `COc1ccc(N(Cc2noc(-c3cccc(C)c3)n2)C(=O)CCCCCC(=O)NO)cc1`, for which the IC50 in [1] turned out to be 12.1 nM; in assay [2], 6830 nM; in assay [3], 1680 nM. Further, the “Ratio IC50” value in assay [4] is 2 - 4.
With `COc1ccc(N(Cc2noc(-c3cccc(F)c3)n2)C(=O)CCCCCC(=O)NO)cc1`, the figures for the IC50 in assay [1], in assay [2] and in [3] were 10.5 nM, 6560 nM and 1030 nM, respectively. Moreover, the inhibition entry in assay [5] and in assay [6] was “Dose-dependent effect” each time. Moreover, the Activity entry in assay [7] is “Dose-dependent effect”; in assay [8], 44.6%; in [9], 11.1%; in assay [10], 44%; in [11], 14%; in [12], 50.8%. Besides, the Activity in [13] is on record as 10%. Also, the “Ratio IC50” value in assay [4] is listed as 2 - 4.
As for `COc1ccc(N(Cc2noc(-c3ccccc3)n2)C(=O)CCCCCC(=O)NO)cc1`, the IC50 in [1] was determined as 8.2 nM; in assay [2] it was 5190 nM; in [3], 1070 nM. Besides, the figures for the Ratio IC50 in assay [14] and in assay [4] were 2 and 2 - 4, respectively. Further, the inhibition entry in assay [5] and in assay [6] was “Dose-dependent effect” each time. Further, the Activity entry in assay [7] is “Dose-dependent effect”; in [8] it was 40.7%; in assay [9], 10.1%; in [10], 42.7%; in [11], 11.3%; in assay [12] it was 50.2%. Besides, the Activity in [13] came out at 11.5%.
For the compound `O=C(CCCCCCC(=O)Nc1ccccc1)NO` [VORINOSTAT], the Activity was found to be 29.7% in assay [8]; 9.3% in assay [9]; 33.5% in [10]; 10.7% in assay [11]; 40.4% in assay [12]; 10.7% in assay [13].
